This passage reports Ki and Selectivity results from ChEMBL document CHEMBL1144302, “Triaryl bis-sulfones as a new class of cannabinoid CB2 receptor inhibitors: identification of a lead and initial SAR studies” (Bioorg Med Chem Lett, 2005).

The target in one assay is Cannabinoid receptor 1 (Homo sapiens, UniProt P21554). Put plainly: Binding affinity for cannabinoid receptor 1.
Assay [1] in a line: Binding affinity for cannabinoid receptor 2 was determined by using [35S]GTP-gamma-S, as radioligand. Format: functional, Homo sapiens. The gist of the method:
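Human CB2 co-expressed with Gαi3 and β1γ2 in Sf9 cell membranes (7–14 pmol/mg receptor). Triplicate serial dilutions were incubated with membranes, 0.3 nM [35S]GTPγS and GDP in 20 mM HEPES, 100 mM NaCl, 5 mM MgCl2, 0.2% (w/v) lipid-free BSA, pH 7.4, for 30 min at 30°C. Reactions were stopped by filtration, and filters were washed 10× at room temperature with 20 mM HEPES/10 mM sodium pyrophosphate. Bound label was counted by liquid scintillation.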

In assay [2] the target is Cannabinoid receptor (Homo sapiens) (UniProt P34972+P21554). Put plainly: Selectivity of cannabinoid receptor 2 over cannabinoid receptor 1. Format: protein assay.
The target of another assay is Cannabinoid receptor 2 (Homo sapiens, UniProt P34972). Put plainly: Binding affinity for human cannabinoid receptor 2 was determined by using [3H]CP-55940 as radioligand.

As usually defined, the Ki is the dissociation constant of the complex between target and ligand, obtained from inhibition or displacement. A higher Ki goes with a looser hold on the target.

Sequence of Cannabinoid receptor 1 (P21554 whole entry): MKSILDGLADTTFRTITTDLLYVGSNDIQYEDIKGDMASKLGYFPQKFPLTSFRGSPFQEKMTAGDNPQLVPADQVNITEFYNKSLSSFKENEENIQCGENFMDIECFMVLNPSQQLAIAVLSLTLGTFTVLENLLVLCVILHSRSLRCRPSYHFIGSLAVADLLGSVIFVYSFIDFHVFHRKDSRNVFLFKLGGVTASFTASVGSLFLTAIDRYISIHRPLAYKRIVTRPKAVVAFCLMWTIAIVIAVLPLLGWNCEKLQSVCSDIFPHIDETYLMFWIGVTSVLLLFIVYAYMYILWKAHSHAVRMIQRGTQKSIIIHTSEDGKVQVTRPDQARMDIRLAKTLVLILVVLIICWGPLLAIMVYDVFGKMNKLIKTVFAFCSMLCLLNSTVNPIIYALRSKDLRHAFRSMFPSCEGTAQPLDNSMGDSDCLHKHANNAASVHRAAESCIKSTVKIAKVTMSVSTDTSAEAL
Sequence of Cannabinoid receptor (Homo sapiens) (P21554 whole entry, looked up): as the sequence (P21554 whole entry) above
Sequence of Cannabinoid receptor (Homo sapiens) (P34972 whole entry, looked up): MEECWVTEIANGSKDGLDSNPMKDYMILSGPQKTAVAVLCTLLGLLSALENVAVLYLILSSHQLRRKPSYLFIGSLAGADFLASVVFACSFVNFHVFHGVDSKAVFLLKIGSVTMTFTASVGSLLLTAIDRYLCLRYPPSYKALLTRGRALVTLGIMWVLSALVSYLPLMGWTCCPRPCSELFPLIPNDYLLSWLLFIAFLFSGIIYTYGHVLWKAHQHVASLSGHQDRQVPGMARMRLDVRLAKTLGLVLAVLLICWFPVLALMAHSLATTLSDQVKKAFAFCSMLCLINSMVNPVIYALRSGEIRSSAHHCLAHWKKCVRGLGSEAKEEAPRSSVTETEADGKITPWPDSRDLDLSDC
Sequence of Cannabinoid receptor 2 (P34972 whole entry): as the sequence (P34972 whole entry, looked up) above

On to `COc1ccc(S(=O)(=O)c2cc(OC)ccc2S(=O)(=O)c2ccc([C@H](C)NS(=O)(=O)Cc3ccccc3)cc2)cc1`, for which the results for the Ki (on Cannabinoid receptor 1; in assay [1]) were 0.079 µM and 0.16 µM, respectively. Further, in assay [2], the Selectivity amounted to 0.5.
Consider `COc1ccc(S(=O)(=O)c2cc(OC)ccc2S(=O)(=O)c2ccc([C@H](C)NC(=O)c3ccc(C)cc3)cc2)cc1`, for which the Ki at Cannabinoid receptor 1 came out at 0.884 µM; in assay [1] it was 0.289 µM. Moreover, in assay [2], the Selectivity was 3.
As for `COc1ccc(S(=O)(=O)c2cc(OC)ccc2S(=O)(=O)c2ccc([C@H](C)NC(=O)Cc3ccccc3)cc2)cc1`, the figures for the inhibition constant Ki (at Cannabinoid receptor 1; in assay [1]) were 0.478 µM and 0.412 µM, respectively. Moreover, the Selectivity in assay [2] is 1.2.
On to `COc1ccc(S(=O)(=O)c2cc(OC)ccc2S(=O)(=O)c2ccc([C@H](C)NS(=O)(=O)c3ccc(Cl)c(Cl)c3)cc2)cc1`, for which the Ki at Cannabinoid receptor 1 was determined as 0.117 µM; in assay [1], 2.48 µM. Besides, the Selectivity in assay [2] worked out at 0.05.
Regarding `COc1ccc(S(=O)(=O)c2cc(OC)ccc2S(=O)(=O)c2ccc([C@H](C)NS(C)(=O)=O)cc2)cc1`, the values for the Ki (on Cannabinoid receptor 1; in assay [1]) were 0.905 µM and 0.0004 µM, respectively. For the same compound, in assay [2], the Selectivity was 2260.
On to `CCCCS(=O)(=O)N[C@@H](C)c1ccc(S(=O)(=O)c2ccc(OC)cc2S(=O)(=O)c2ccc(OC)cc2)cc1`, for which the Ki on Cannabinoid receptor 1 turned out to be 1.13 µM; in assay [1], 0.041 µM. For the same compound, the Selectivity in assay [2] was 27.
On to `CCCC(=O)N[C@@H](C)c1ccc(S(=O)(=O)c2ccc(OC)cc2S(=O)(=O)c2ccc(OC)cc2)cc1`, for which the Ki turned out to be 1.17 µM on Cannabinoid receptor 1 and 0.0062 µM in assay [1]. In assay [2], this compound had a Selectivity of 189.
On to `CCC(=O)N[C@@H](C)c1ccc(S(=O)(=O)c2ccc(OC)cc2S(=O)(=O)c2ccc(OC)cc2)cc1`, for which the values for the inhibition constant (Ki) (on Cannabinoid receptor 1; in assay [1]) were 3.56 µM and 0.029 µM, respectively. In assay [2], the Selectivity amounted to 122.
For `COc1ccc(S(=O)(=O)c2cc(OC)ccc2S(=O)(=O)c2ccc([C@H](C)NC(C)=O)cc2)cc1`, in that order: 1.78 µM, 0.0077 µM and 231.
For `CCCNC(=O)N[C@@H](C)c1ccc(S(=O)(=O)c2ccc(OC)cc2S(=O)(=O)c2ccc(OC)cc2)cc1`, in that order: 72.1 µM, 0.495 µM and 145.
On the same counts, the results for `COc1ccc(S(=O)(=O)c2cc(OC)ccc2S(=O)(=O)c2ccc([C@H](C)NS(=O)(=O)c3ccc(C)cc3)cc2)cc1` are 1.92 µM, 0.495 µM and 3.9.
For `COc1ccc(S(=O)(=O)c2cc(OC)ccc2S(=O)(=O)c2ccc([C@H](C)NC(=O)c3ccc(Cl)c(Cl)c3)cc2)cc1`, the Ki was 0.084 µM at Cannabinoid receptor 1 and 0.167 µM in assay [1]. The compound also returned a Selectivity in assay [2] of 0.5.
In turn, `COc1ccc(C(=O)c2c(C)n(CCN3CCOCC3)c3cc(I)ccc23)cc1` registered an inhibitory constant (Ki) at Cannabinoid receptor 2 of 0.0312 µM.
Regarding `COc1ccc(S(=O)(=O)c2cc(OC)ccc2S(=O)(=O)c2ccc([C@H](C)NC(=O)C(F)(F)F)cc2)cc1`, the inhibition constant (Ki) came to 0.235 µM on Cannabinoid receptor 1 and 0.0003 µM in assay [1]. Also, the Selectivity in assay [2] turned out to be 783.
For the compound `COc1ccc(C(=O)N[C@@H](C)c2ccc(S(=O)(=O)c3ccc(OC)cc3S(=O)(=O)c3ccc(OC)cc3)cc2)cc1`, the values for the Ki (on Cannabinoid receptor 1; in assay [1]) were 1.17 µM and 1.26 µM, respectively. Also, the Selectivity in assay [2] was 0.9.
For `COc1ccc(S(=O)(=O)c2ccc([C@H](C)NC(=O)C(F)(F)F)cc2)cc1`, the Ki in assay [1] was found to be 0.031 µM.
Regarding `COc1ccc(S(=O)(=O)c2cc(OC)ccc2S(=O)(=O)c2ccc([C@H](C)NC(=O)C(C)(C)C)cc2)cc1`, the Ki amounted to 2.31 µM at Cannabinoid receptor 1 and 0.0386 µM in assay [1]. Besides, in assay [2], the Selectivity came out at 60.
Turning to `COc1ccc(S(=O)(=O)c2cc(OC)ccc2S(=O)(=O)c2ccc([C@H](C)NC(=O)C3CC3)cc2)cc1`, the Ki on Cannabinoid receptor 1 was determined as 10.6 µM; in assay [1] it was 0.0157 µM. For the same compound, the Selectivity in assay [2] turned out to be 676.
Consider `COc1ccc(S(=O)(=O)c2cc(OC)ccc2S(=O)(=O)c2ccc([C@H](C)NC(=O)Nc3ccc(F)cc3)cc2)cc1`, for which the figures for the Ki (at Cannabinoid receptor 1; in assay [1]) were 17.6 µM and 1.14 µM, respectively. Further, in assay [2], the Selectivity was found to be 15.
For `COc1ccc(S(=O)(=O)c2cc(OC)ccc2S(=O)(=O)c2ccc([C@H](C)NC(=O)Nc3ccc(C)cc3)cc2)cc1`, the Ki on Cannabinoid receptor 1 worked out at 100 µM; in assay [1] it was 0.802 µM. Besides, the Selectivity in assay [2] was found to be 125.
Take `COc1ccc(S(=O)(=O)c2cc(OC)ccc2S(=O)(=O)c2ccc([C@H](C)NS(=O)(=O)c3ccccc3)cc2)cc1`: the Ki on Cannabinoid receptor 1 came to 0.855 µM; in assay [1], 0.239 µM. For the same compound, the Selectivity in assay [2] was determined as 3.6.
For `CCS(=O)(=O)N[C@@H](C)c1ccc(S(=O)(=O)c2ccc(OC)cc2S(=O)(=O)c2ccc(OC)cc2)cc1`, in that order: 1.97 µM, 0.001 µM and 1510.
